≈ marks a conversion by molar mass, not a printed value.
Assays:
Format in all cases: functional
Pseudomonas aeruginosa [1] = assay: Antimicrobial activity against beta-lactam resistant Pseudomonas aeruginosa PA01 deficient in dacB gene by broth microdilution method
Summary of the method: (§1)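 Broth microdilution MICs per CLSI M100-S18, over 0.12 to 256 μg/ml. Strains are PAO1 and its mutants. oprD mutants were selected overnight on Mueller-Hinton agar with 4 μg/ml imipenem, passaged antibiotic-free, then confirmed by oprD amplification and sequencing. PAO1 and ATCC 27853 were run alongside as quality controls.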

Pseudomonas aeruginosa [2] = assay: Antimicrobial activity against beta-lactam resistant Pseudomonas aeruginosa PAO1 deficient in ampD and dacB gene selected in vitro after antipseudomonal treatment of intensive care unit patient by broth microdilution method; summary of the method: as §1
Pseudomonas aeruginosa [3] = assay: Antimicrobial activity against beta-lactam resistant Pseudomonas aeruginosa PAO1 deficient in ampD and ampDh3 gene selected in vitro after antipseudomonal treatment of intensive care unit patient by broth microdilution method; summary of the method: as §1
Pseudomonas aeruginosa [4] = assay: Antimicrobial activity against beta-lactam resistant Pseudomonas aeruginosa PAOD3 harboring oprD spontaneous mutant and deficient in dacB gene selected in vitro after antipseudomonal treatment of intensive care unit patient by broth microdilution method; summary of the method: as §1
Pseudomonas aeruginosa [5] = assay: Antimicrobial activity against beta-lactam resistant Pseudomonas aeruginosa PAOD2 harboring oprD spontaneous mutant and deficient in dacB gene selected in vitro after antipseudomonal treatment of intensive care unit patient by broth microdilution method; summary of the method: as §1
Pseudomonas aeruginosa [6] = assay: Antimicrobial activity against beta-lactam resistant Pseudomonas aeruginosa PAOD1 harboring oprD spontaneous mutant and deficient in ampD gene selected in vitro after antipseudomonal treatment of intensive care unit patient by broth microdilution method; summary of the method: as §1
Pseudomonas aeruginosa [7] = assay: Antimicrobial activity against beta-lactam resistant Pseudomonas aeruginosa PAO1 deficient in ampD gene selected in vitro after antipseudomonal treatment of intensive care unit patient by broth microdilution method; summary of the method: as §1
Pseudomonas aeruginosa [8] = assay: Antimicrobial activity against beta-lactam resistant Pseudomonas aeruginosa PAO1 by broth microdilution method; summary of the method: as §1
Pseudomonas aeruginosa [9] = assay: Antimicrobial activity against beta-lactam resistant Pseudomonas aeruginosa PAOD3 harboring oprD spontaneous mutant selected in vitro after antipseudomonal treatment of intensive care unit patient by broth microdilution method; summary of the method: as §1
Pseudomonas aeruginosa [10] = assay: Antimicrobial activity against beta-lactam resistant Pseudomonas aeruginosa PAOD2 harboring oprD spontaneous mutant selected in vitro after antipseudomonal treatment of intensive care unit patient by broth microdilution method; summary of the method: as §1
Pseudomonas aeruginosa [11] = assay: Antimicrobial activity against beta-lactam resistant Pseudomonas aeruginosa PAOD1 harboring oprD spontaneous mutant and deficient in dacB gene selected in vitro after antipseudomonal treatment of intensive care unit patient by broth microdilution method; summary of the method: as §1
Pseudomonas aeruginosa [12] = assay: Antimicrobial activity against beta-lactam resistant Pseudomonas aeruginosa PAO1 deficient in ampD, […] gene selected in vitro after antipseudomonal treatment of intensive care unit patient by broth microdilution method; summary of the method: as §1
Pseudomonas aeruginosa [13] = assay: Antimicrobial activity against beta-lactam resistant Pseudomonas aeruginosa PAOD2 harboring oprD spontaneous mutant and deficient in ampD gene by selected in vitro after antipseudomonal treatment of intensive care unit patient by broth microdilution method; summary of the method: as §1
Pseudomonas aeruginosa [14] = assay: Antimicrobial activity against beta-lactam resistant Pseudomonas aeruginosa PAOD1 harboring oprD spontaneous mutant selected in vitro after antipseudomonal treatment of intensive care unit patient by broth microdilution method; summary of the method: as §1
Pseudomonas aeruginosa [15] = assay: Antimicrobial activity against beta-lactam resistant beta-lactam resistant Pseudomonas aeruginosa PAOD3 harboring oprD spontaneous mutant and deficient in ampD gene selected in vitro after antipseudomonal treatment of intensive care unit patient by broth microdilution method; summary of the method: as §1
Pseudomonas aeruginosa [16] = assay: Induction of ampC expression in beta-lactam resistant Pseudomonas aeruginosa PAO1 deficient in ampD and ampDh3 gene selected in vitro after antipseudomonal treatment of intensive care unit patient at 50 ug/mL
Summary of the method: (§2)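 ampC expression measured by real-time RT-PCR in PAO1 and its mutants, under basal conditions and after induction with 50 μg/ml cefoxitin.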

Pseudomonas aeruginosa [17] = assay: Induction of ampC expression in beta-lactam resistant Pseudomonas aeruginosa PAO1 at 50 ug/mL; summary of the method: as §2
Pseudomonas aeruginosa [18] = assay: Induction of ampC expression in beta-lactam resistant Pseudomonas aeruginosa PA01 deficient in dacB gene at 50 ug/mL; summary of the method: as §2
Pseudomonas aeruginosa [19] = assay: Induction of ampC expression in beta-lactam resistant Pseudomonas aeruginosa PAO1 deficient in ampD gene selected in vitro after antipseudomonal treatment of intensive care unit patient at 50 ug/mL; summary of the method: as §2
Pseudomonas aeruginosa [20] = assay: Induction of ampC expression in beta-lactam resistant Pseudomonas aeruginosa PAO1 deficient in ampD and dacB gene selected in vitro after antipseudomonal treatment of intensive care unit patient at 50 ug/ml; summary of the method: as §2
Pseudomonas aeruginosa [21] = assay: Induction of ampC expression in beta-lactam resistant Pseudomonas aeruginosa PAO1 deficient in ampD, […] gene selected in vitro after antipseudomonal treatment of intensive care unit patient at 50 ug/mL; summary of the method: as §2

| Structure (SMILES) | MIC (Pseudomonas aeruginosa [1]) [mg/L] | MIC (Pseudomonas aeruginosa [2]) [mg/L] | MIC (Pseudomonas aeruginosa [3]) [mg/L] | MIC (Pseudomonas aeruginosa [4]) [mg/L] | MIC (Pseudomonas aeruginosa [5]) [mg/L] | MIC (Pseudomonas aeruginosa [6]) [mg/L] | MIC (Pseudomonas aeruginosa [8]) [mg/L] | MIC (Pseudomonas aeruginosa [9]) [mg/L] | MIC (Pseudomonas aeruginosa [10]) [mg/L] | MIC (Pseudomonas aeruginosa [11]) [mg/L] | MIC (Pseudomonas aeruginosa [12]) [mg/L] | MIC (Pseudomonas aeruginosa [15]) [mg/L] | also measured |
| --- | --- | --- | --- | --- | --- | --- | --- | --- | --- | --- | --- | --- | --- |
| CCN1CCN(C(=O)N[C@@H](C(=O)N[C@@H]2C(=O)N3[C@@H]2SC(C)(C)[C@@H]3C(=O)O)c2ccccc2)C(=O)C1=O [PIPERACILLIN] | 64 (≈ 124 µM) | 64 (≈ 124 µM) | 128 (≈ 247 µM) | 64 (≈ 124 µM) | 64 (≈ 124 µM) | 4 (≈ 7.73 µM) | 4 (≈ 7.73 µM) | 4 (≈ 7.73 µM) | 4 (≈ 7.73 µM) | 64 (≈ 124 µM) | 64 (≈ 124 µM) | 64 (≈ 124 µM) | MIC (Pseudomonas aeruginosa [7]): 16 mg/L (≈ 30.9 µM); MIC (Pseudomonas aeruginosa [13]): 32 mg/L (≈ 61.8 µM); MIC (Pseudomonas aeruginosa [14]): > 256 mg/L |
| C[C@H]1[C@H](NC(=O)/C(=N\OC(C)(C)C(=O)O)c2csc(N)n2)C(=O)N1S(=O)(=O)O [AZTREONAM] | 32 (≈ 73.5 µM) | 128 (≈ 294 µM) | 32 (≈ 73.5 µM) | 32 (≈ 73.5 µM) | 32 (≈ 73.5 µM) | 8 (≈ 18.4 µM) | 4 (≈ 9.19 µM) | 4 (≈ 9.19 µM) | 4 (≈ 9.19 µM) | 32 (≈ 73.5 µM) | 32 (≈ 73.5 µM) | 8 (≈ 18.4 µM) |  |
| CO[C@@]1(NC(=O)Cc2cccs2)C(=O)N2C(C(=O)O)=C(COC(N)=O)CS[C@@H]21 [CEFOXITIN] |  |  |  |  |  |  |  |  |  |  |  |  | fold change (FC) (Pseudomonas aeruginosa [16]): 1014; fold change (FC) (Pseudomonas aeruginosa [17]): 50; fold change (FC) (Pseudomonas aeruginosa [18]): 232; fold change (FC) (Pseudomonas aeruginosa [19]): 134; fold change (FC) (Pseudomonas aeruginosa [20]): 1950; fold change (FC) (Pseudomonas aeruginosa [21]): 1105 |
| CO/N=C(\C(=O)N[C@@H]1C(=O)N2C(C(=O)[O-])=C(C[N+]3(C)CCCC3)CS[C@H]12)c1csc(N)n1 | 16 (≈ 33.3 µM) | 32 (≈ 66.6 µM) | 8 (≈ 16.6 µM) | 32 (≈ 66.6 µM) | 32 (≈ 66.6 µM) | 4 (≈ 8.32 µM) | 2 (≈ 4.16 µM) | 2 (≈ 4.16 µM) | 2 (≈ 4.16 µM) | 32 (≈ 66.6 µM) | 8 (≈ 16.6 µM) | 8 (≈ 16.6 µM) |  |

Source: ChEMBL document CHEMBL1240405, “Activity of a new cephalosporin, CXA-101 (FR264205), against beta-lactam-resistant Pseudomonas aeruginosa mutants selected in vitro and after antipseudomonal treatment of intensive care unit patients” (2010)
